According to ChEMBL document CHEMBL4229410, “Facile construction of fused benzimidazole-isoquinolinones that induce cell-cycle arrest and apoptosis in colorectal cancer cells” (Bioorg Med Chem, 2018):
pKd: −log10 of the molar value. Calls of active or inactive are those of the source. The calls are words filed in the database; no cut-off is given here.

Key:
HT-29 [1] = test: Inhibition of colony formation in human HT-29 cells assessed as reduction in number of colonies at 25 to 75 uM treated for 48 hrs followed by compound washout and measured after 14 hrs by crystal violet staining based assay; assay type: functional, cell-based
SW-620 [2] = test: Cell cycle arrest in human SW620 cells assessed as accumulation at G1-phase at 50 uM after 48 hrs by propidium iodide staining based flow cytometry (reference value: 40.56%); assay type: functional
SW-620 [3] = test: Cell cycle arrest in human SW620 cells assessed as accumulation at G2-phase at 50 uM after 48 hrs by propidium iodide staining based flow cytometry (reference value: 14.08%); assay type: functional
SW-620 [4] = test: Cell cycle arrest in human SW620 cells assessed as accumulation at G1-phase at 75 uM after 48 hrs by propidium iodide staining based flow cytometry (reference value: 40.56%); assay type: functional
HT-29 [5] = test: Induction of apoptosis in human HT-29 cells assessed as necrotic cells at 50 uM after 48 hrs by Annexin-V-FITC/propidium iodide staining based flow cytometry (reference value: 1.6%); assay type: functional
SW-620 [6] = test: Effect on total AKT expression in human SW620 cells up to 75 uM after 48 hrs by Western blot analysis; assay type: ADME, cell-based; settings: sw-620, 48 h
Summary of the method: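 HT29 or SW620 cells were treated at 0, 25, 50 and 75 μM for 48 h and lysed in RIPA with protease and phosphatase inhibitors. Protein was quantified by BCA. 50 μg lysate was run on 8–15% SDS-PAGE and transferred to PVDF. Blocking was 5% BSA/TBST for 2 h; primary antibodies were applied overnight at 4 °C, then HRP secondary 1 h at room temperature.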

[7] = molecular target: Cyclin-dependent kinase 19 (Homo sapiens, UniProt Q9BWU1); test: Inhibition of human CDK11 (M1 to N360 residues) expressed in bacterial expression system assessed as residual activity at 5 uM by KINOMEscan assay relative to control
[8] = molecular target: Fibroblast growth factor receptor 2 (Homo sapiens, UniProt P21802); test: Inhibition of partial length human FGFR2 (D457 to E769 residues) expressed in bacterial expression system assessed as residual activity at 5 uM by KINOMEscan assay relative to control
[9] = molecular target: Inhibitor of nuclear factor kappa-B kinase subunit alpha (Homo sapiens) (UniProt O15111); test: Inhibition of full length human IKKalpha (M1 to E745 residues) expressed in mammalian expression system assessed as residual activity at 5 uM by KINOMEscan assay relative to control
[10] = molecular target: Tyrosine-protein kinase JAK2 (Homo sapiens, UniProt O60674); test: Inhibition of human JAK2 JH1 catalytic domain (A829 to G1132 residues) expressed in mammalian expression system assessed as residual activity at 5 uM by KINOMEscan assay relative to control
[11] = molecular target: Serine/threonine-protein kinase STK11 (Homo sapiens) (UniProt Q15831); test: Inhibition of full length human LKB1 (M1 to Q433 residues) expressed in bacterial expression system assessed as residual activity at 5 uM by KINOMEscan assay relative to control
[12] = molecular target: Phosphatidylinositol 4,5-bisphosphate 3-kinase catalytic subunit gamma isoform (Homo sapiens, UniProt P48736); test: Inhibition of human PIK3CG (S144 to A1102 residues) expressed in mammalian expression system assessed as residual activity at 5 uM by KINOMEscan assay relative to control
[13] = molecular target: Serine/threonine-protein kinase PLK4 (Homo sapiens) (UniProt O00444); test: Inhibition of partial length human PLK4 (M1 to S273 residues) expressed in mammalian expression system assessed as residual activity at 5 uM by KINOMEscan assay relative to control
[14] = molecular target: Testis-specific serine/threonine-protein kinase 1 (Homo sapiens) (UniProt Q9BXA7); test: Inhibition of full length human TSSK1B (M1 to Q367 residues) expressed in bacterial expression system assessed as residual activity at 5 uM by KINOMEscan assay relative to control
[15] = molecular target: RAC-beta serine/threonine-protein kinase (Homo sapiens, UniProt P31751); test: Binding affinity to human AKT2 expressed in bacterial expression system by KINOMEscan assay
[16] = molecular target: Serine/threonine-protein kinase DCLK1 (Homo sapiens, UniProt O15075); test: Binding affinity to partial length human DCAMKL1 (L270 to A662 residues) expressed in mammalian expression system by KINOMEscan assay
[17] = molecular target: Fibroblast growth factor receptor 3 (Homo sapiens, UniProt P22607); test: Binding affinity to partial length human FGFR3 (R442 to S771 residues) expressed in bacterial expression system by KINOMEscan assay
Insulin receptor = Insulin receptor (Homo sapiens, UniProt P06213); test: Binding affinity to human INSR (P997 to E1318 residues) expressed in mammalian expression system by KINOMEscan assay
[18] = molecular target: Mitogen-activated protein kinase kinase kinase 9 (Homo sapiens, UniProt P80192); test: Binding affinity to human MLK1 (V88 to W426 residues) expressed in bacterial expression system by KINOMEscan assay
[19] = molecular target: Mitogen-activated protein kinase 11 (Homo sapiens, UniProt Q15759); test: Binding affinity to full length human p38beta (M1 to Q364 residues) expressed in bacterial expression system by KINOMEscan assay
[20] = molecular target: Serine/threonine-protein kinase PAK 2 (Homo sapiens, UniProt Q13177); test: Binding affinity to partial length human PAK2 (P151 to R525 residues) expressed in bacterial expression system by KINOMEscan assay
[21] = molecular target: Platelet-derived growth factor receptor beta (Homo sapiens, UniProt P09619); test: Binding affinity to human PDGFRB (V582 to Y1009 residues) expressed in bacterial expression system by KINOMEscan assay
[22] = molecular target: Serine/threonine-protein kinase PLK1 (Homo sapiens, UniProt P53350); test: Binding affinity to human PLK1 (A33 to F325 residues) expressed in mammalian expression system by KINOMEscan assay
[23] = molecular target: Rho-associated protein kinase 2 (Homo sapiens, UniProt O75116); test: Binding affinity to human ROCK2 (M1 to T431 residues) expressed in mammalian expression system by KINOMEscan assay
SRSF protein kinase 3 = SRSF protein kinase 3 (Homo sapiens, UniProt Q9UPE1); test: Binding affinity to human SRPK3 (P41 to P567 residues) expressed in bacterial expression system by KINOMEscan assay
Angiopoietin-1 receptor = Angiopoietin-1 receptor (Homo sapiens, UniProt Q02763); test: Binding affinity to human TIE2 (N804 to T1112 residues) expressed in bacterial expression system by KINOMEscan assay
[24] = molecular target: Non-receptor tyrosine-protein kinase TYK2 (Homo sapiens, UniProt P29597); test: Binding affinity to human TYK2 JH1 catalytic domain (V877 to C1187 residues) expressed in mammalian expression system by KINOMEscan assay
[25] = molecular target: Serine/threonine-protein kinase 32C (Homo sapiens, UniProt Q86UX6); test: Binding affinity to human YANK3 (M68 to G486 residues) expressed in bacterial expression system by KINOMEscan assay

Platelet-derived growth factor receptor beta, sequence (P09619 whole entry, the tested form may be a part): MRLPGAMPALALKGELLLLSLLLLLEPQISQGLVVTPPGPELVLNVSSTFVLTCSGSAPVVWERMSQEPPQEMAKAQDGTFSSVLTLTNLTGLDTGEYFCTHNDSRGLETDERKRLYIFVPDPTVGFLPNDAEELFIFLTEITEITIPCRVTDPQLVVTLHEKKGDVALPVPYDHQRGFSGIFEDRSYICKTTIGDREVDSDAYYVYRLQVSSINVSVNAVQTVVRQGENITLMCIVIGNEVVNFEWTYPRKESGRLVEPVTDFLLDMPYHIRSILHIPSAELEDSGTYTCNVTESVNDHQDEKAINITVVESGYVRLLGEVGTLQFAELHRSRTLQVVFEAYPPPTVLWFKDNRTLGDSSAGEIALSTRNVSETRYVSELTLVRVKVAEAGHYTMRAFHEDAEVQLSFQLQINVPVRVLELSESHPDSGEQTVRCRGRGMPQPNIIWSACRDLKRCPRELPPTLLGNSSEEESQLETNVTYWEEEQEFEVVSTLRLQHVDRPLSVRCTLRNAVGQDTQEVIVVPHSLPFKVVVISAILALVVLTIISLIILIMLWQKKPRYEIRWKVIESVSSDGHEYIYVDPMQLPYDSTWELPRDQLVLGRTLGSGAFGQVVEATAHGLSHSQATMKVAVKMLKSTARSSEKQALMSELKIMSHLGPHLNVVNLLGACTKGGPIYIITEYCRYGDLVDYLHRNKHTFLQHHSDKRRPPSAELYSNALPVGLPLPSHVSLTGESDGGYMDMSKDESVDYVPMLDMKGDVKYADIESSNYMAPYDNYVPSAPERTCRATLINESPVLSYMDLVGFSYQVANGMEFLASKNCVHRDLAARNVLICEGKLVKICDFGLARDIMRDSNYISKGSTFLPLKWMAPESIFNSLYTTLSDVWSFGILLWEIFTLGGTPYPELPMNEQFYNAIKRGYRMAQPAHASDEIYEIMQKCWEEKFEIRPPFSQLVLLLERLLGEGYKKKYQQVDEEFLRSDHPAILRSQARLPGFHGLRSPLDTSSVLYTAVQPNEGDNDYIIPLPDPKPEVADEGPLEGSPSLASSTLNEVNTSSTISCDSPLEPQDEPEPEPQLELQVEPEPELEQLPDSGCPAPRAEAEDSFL
Serine/threonine-protein kinase STK11 (Homo sapiens), sequence (Q15831 whole entry, the tested form may be a part, canonical isoform): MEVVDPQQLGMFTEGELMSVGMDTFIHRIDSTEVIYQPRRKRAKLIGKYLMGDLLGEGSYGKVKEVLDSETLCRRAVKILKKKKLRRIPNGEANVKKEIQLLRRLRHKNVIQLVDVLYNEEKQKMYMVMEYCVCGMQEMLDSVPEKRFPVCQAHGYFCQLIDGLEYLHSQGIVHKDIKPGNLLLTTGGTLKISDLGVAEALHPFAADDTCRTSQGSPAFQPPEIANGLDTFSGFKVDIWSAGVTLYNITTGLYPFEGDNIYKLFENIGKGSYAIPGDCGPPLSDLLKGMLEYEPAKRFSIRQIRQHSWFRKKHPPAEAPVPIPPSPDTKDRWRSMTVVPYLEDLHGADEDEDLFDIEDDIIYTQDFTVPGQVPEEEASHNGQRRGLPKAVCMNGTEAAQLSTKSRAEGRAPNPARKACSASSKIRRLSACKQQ
Inhibitor of nuclear factor kappa-B kinase subunit alpha (Homo sapiens), sequence (O15111 whole entry, the tested form may be a part): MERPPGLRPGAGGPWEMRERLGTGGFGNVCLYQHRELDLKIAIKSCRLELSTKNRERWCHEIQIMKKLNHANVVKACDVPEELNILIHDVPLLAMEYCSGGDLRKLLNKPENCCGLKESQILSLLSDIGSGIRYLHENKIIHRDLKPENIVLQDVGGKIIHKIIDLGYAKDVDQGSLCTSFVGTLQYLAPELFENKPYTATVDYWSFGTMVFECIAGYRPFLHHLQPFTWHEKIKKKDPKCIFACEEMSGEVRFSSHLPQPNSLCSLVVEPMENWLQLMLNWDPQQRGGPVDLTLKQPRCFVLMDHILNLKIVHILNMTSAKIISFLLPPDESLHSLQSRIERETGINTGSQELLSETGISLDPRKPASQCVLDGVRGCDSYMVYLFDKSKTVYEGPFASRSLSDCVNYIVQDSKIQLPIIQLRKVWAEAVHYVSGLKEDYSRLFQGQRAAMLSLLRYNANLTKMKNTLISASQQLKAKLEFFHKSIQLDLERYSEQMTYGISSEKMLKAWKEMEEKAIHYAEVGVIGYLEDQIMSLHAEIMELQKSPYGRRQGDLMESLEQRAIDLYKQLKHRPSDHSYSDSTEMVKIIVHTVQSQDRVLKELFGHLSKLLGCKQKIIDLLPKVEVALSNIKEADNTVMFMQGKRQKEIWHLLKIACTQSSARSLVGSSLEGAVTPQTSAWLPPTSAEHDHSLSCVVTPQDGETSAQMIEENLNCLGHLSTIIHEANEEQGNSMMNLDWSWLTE
Non-receptor tyrosine-protein kinase TYK2, sequence (P29597 whole entry, the tested form may be a part): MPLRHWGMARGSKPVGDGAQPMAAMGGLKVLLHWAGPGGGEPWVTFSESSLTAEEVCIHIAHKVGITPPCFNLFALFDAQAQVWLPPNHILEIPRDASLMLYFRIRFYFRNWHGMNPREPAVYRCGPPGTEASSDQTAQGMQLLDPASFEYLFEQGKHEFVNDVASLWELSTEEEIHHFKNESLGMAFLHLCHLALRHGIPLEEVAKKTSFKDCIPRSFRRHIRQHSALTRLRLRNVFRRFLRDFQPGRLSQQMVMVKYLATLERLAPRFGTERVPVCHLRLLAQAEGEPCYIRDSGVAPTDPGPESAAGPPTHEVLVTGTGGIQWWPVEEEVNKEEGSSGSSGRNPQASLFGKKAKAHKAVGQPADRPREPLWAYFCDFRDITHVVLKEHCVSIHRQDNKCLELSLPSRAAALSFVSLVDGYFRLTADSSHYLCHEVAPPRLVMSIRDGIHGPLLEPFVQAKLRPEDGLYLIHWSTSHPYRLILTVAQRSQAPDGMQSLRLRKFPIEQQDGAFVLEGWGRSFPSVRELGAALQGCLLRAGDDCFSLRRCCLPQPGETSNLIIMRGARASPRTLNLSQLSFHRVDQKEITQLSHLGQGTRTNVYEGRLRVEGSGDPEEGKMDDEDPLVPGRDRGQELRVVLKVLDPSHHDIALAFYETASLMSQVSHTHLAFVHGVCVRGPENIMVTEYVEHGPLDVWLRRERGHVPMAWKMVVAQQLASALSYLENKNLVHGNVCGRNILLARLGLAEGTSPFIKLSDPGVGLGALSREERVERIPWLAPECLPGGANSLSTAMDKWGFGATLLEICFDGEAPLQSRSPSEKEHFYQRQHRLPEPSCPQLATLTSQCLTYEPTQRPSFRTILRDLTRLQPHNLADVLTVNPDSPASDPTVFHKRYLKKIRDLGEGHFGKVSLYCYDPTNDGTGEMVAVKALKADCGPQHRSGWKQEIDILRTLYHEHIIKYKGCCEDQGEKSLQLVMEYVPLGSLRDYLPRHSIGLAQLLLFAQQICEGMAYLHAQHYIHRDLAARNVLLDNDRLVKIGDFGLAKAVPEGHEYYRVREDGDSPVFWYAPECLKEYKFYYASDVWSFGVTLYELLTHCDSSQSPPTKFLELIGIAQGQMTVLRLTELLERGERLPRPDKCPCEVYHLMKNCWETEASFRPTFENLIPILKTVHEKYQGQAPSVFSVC
Testis-specific serine/threonine-protein kinase 1 (Homo sapiens), sequence (Q9BXA7 whole entry, the tested form may be a part): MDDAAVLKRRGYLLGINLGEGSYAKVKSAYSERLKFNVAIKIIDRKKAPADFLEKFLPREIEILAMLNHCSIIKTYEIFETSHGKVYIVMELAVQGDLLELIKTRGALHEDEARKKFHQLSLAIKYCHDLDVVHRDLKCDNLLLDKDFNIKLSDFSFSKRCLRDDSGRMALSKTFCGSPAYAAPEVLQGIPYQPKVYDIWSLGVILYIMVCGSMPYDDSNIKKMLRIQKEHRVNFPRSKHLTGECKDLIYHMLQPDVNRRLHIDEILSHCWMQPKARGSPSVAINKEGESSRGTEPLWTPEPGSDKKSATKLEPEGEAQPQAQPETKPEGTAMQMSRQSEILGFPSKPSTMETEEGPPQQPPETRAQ
Serine/threonine-protein kinase PLK4 (Homo sapiens), sequence (O00444 whole entry, the tested form may be a part): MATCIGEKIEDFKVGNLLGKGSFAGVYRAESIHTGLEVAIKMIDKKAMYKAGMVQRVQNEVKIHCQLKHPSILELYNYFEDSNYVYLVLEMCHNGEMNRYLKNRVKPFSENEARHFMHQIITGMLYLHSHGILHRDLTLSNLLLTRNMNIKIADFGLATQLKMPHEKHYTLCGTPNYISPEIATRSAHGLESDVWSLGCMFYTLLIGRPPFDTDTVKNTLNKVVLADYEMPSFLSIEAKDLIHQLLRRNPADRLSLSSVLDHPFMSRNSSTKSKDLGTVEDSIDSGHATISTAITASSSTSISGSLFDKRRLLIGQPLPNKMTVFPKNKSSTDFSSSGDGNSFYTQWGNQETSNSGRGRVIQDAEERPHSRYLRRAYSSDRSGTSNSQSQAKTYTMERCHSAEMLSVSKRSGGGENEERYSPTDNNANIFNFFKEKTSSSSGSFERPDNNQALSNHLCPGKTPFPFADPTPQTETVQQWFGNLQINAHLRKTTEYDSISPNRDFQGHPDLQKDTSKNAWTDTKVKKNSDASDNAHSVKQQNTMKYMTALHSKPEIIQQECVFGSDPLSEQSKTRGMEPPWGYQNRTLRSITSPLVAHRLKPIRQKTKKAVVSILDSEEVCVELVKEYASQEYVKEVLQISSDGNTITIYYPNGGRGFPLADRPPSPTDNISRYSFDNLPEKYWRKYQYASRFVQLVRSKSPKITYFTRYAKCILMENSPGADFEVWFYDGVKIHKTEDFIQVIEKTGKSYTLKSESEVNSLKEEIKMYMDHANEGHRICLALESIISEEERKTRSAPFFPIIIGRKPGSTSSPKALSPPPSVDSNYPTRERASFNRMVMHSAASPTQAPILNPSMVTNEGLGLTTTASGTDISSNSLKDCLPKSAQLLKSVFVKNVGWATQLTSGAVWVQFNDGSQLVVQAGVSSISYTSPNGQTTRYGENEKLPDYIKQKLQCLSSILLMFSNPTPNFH

For `CC(C)CN(C(=O)c1cccnc1)c1c2ccccc2c(=O)n2c1[nH]c1ccccc12`, the inhibition (HT-29 [1]) was “Active”, the Activity (SW-620 [2]) was 46.19% and the Activity (SW-620 [3]) was 21.52%. For the same compound, the Activity (SW-620 [4]) was 31.67%, the Activity (HT-29 [5]) was 4.4% and the Activity (SW-620 [6]) was “Non-Toxic”. It also gave an Activity [7] of 77%, an Activity [8] of 76% and an Activity [9] of 100%. It also gave an Activity [10] of 88%, an Activity [11] of 63% and an Activity [12] of 100%. For the same compound, the Activity [13] was 100%, the Activity [14] was 92% and the pKd [15] was no more than 5.30. It also gave a pKd [16] of no more than 5.30, a pKd [17] of no more than 5.30 and a pKd (Insulin receptor) of no more than 5.30. For the same compound, the pKd [18] was no more than 5.30, the pKd [19] was no more than 5.30 and the pKd [20] was no more than 5.30. It also gave a pKd [21] of no more than 5.30, a pKd [22] of no more than 5.30 and a pKd [23] of no more than 5.30. It also gave a pKd (SRSF protein kinase 3) of no more than 5.30, a pKd (Angiopoietin-1 receptor) of no more than 5.30 and a pKd [24] of no more than 5.30. It also gave a pKd [25] of no more than 5.30.
